Experimental findings from the EternaBench riboswitch data are described below.

The data set relates to MS2 coat protein. The data set can be described thus: apparent Kd, MS2 coat protein; higher = weaker binding; RNA-MaP array; FMN 200 µM where present. The method, boiled down: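 Stalled E. coli RNA polymerase produced the designs on Illumina sequencing-chip clusters. SNAP-549-labelled MS2 coat protein was added from 0.7 or 1.5 nM, doubling to 3 µM, without and then with constant ligand, in 100 mM Tris-HCl pH 7.5, 80 mM KCl, 4 mM MgCl2, BSA, DTT, yeast tRNA and Tween-20. The apparent Kd is the median of filtered per-cluster fits of green signal normalised to red-channel RNA signal and control-cluster median Fmax.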

Setting [1] is: designed as: OFF switch for flavin mononucleotide, no ligand.
[2] abbreviates: ligand present: flavin mononucleotide, designed as: OFF switch for flavin mononucleotide.
[3] abbreviates: designed as: ON switch for flavin mononucleotide, no ligand.
Where [4] appears, read: ligand present: flavin mononucleotide, designed as: ON switch for flavin mononucleotide.

One may read the apparent Kd as a dissociation constant that holds for the conditions of the assay. As to “ACUGCUCGAGGAUAUACAUGAGGAUCACCCAUGUAACCCAGAAGCACGGCCUCAGGAUGUAGAAGGCGACGCAA”, the “apparent Kd” value reads like this: under setting [1], 13.1 nM; under setting [2], 13.2 nM.

Regarding “AGGAAGUAAGGAUAUGCUGCUCGUCACUUGCGUGAUGAGUAGCAGAAGGUACAUGAGGAUCACCCAUGUAAAAA”, the “apparent Kd” value under setting [1] turned out to be 23.7 nM and the “apparent Kd” value under setting [2] is 18.5 nM.

On to “UGUGCGUUGAUCUUCGAUCGGUGUACAUGAGGAUCACCCAUGUAGGAUAUUCAAAGACGCAGAUAGGAGAAGGACAUCGGAUUA”, for which the “apparent Kd” value under setting [1] was determined as 19.2 nM and the “apparent Kd” value under setting [2] stood at 17.2 nM.

For “GAAAGAAAUCCAACAUGAGGAUCACCCAUGUUAGGCCAGUGGCAGGAUAUGGUGGGACUGAUGCACCAGAAGGGUCAGGUGGGC”, the “apparent Kd” value reads like this: under setting [3], 17.9 nM; under setting [4], 10 nM.

With “UGUAUGUAGGCAGGAUAUACAUGAAUAUAUAUGAUGUAGUAUGAUGUAACAUGAGGAUCACCCAUGUAGAAGGGCCAGUGUAUA”, the “apparent Kd” value is, setting by setting: under setting [1], 102 nM; under setting [2], 164 nM.

On to “GGUGCGUAUGUGAGGAUAUGCUGGUCCUUGGAUCGGCAGAAGGUACAUGAGGAUCACCCAUGUGGUGUCGUUCC”, for which the “apparent Kd” value by setting is: under setting [1], 97.5 nM; under setting [2], 289 nM.

For “UUCAUGUGAGGAUAUGCGGCGGCAGGUGGGCCUGUCGCUGAGCAGAAGGCACAUGAGGAUCACCCAUGUGCUCC”, the “apparent Kd” value runs as follows: under setting [1], 34.3 nM; under setting [2], 59.7 nM.

With “UAUUUGCAAGGAUAUGAUUUAAGUAACAUGAGGAUCACCCAUGUUUAUCCGUUGUUAUGUUCAGAAGGUGCGUGAU”, the “apparent Kd” value runs as follows: under setting [1], 50.8 nM; under setting [2], 72.4 nM.

With “AAGGAUAGAGGAUAUACAUAGAUACAGAUUCAUGUAGAAUUACAUGAGGAUCACCCAUGUAGAAGGCUAUCCUA”, the “apparent Kd” value under setting [1] came to 635 nM and the “apparent Kd” value under setting [2] was determined as 29 nM.

As for “ACAUUUAAUACAGGAUAUGUUAGUAUACAGUAGAUUGGUUAUUACAUAAUAACAGAAGGGUAGAACAUGAGGAUCACCCAUGUA”, the “apparent Kd” value worked out at 217 nM under setting [3] and 106 nM under setting [4].

As for “GUAGCAUACCGAGGAUAUUCAGAUAAUAAAUAAACAUGAGGAUCACCCAUGUGGCGAAAGCCUAGGGAGAAGGCGGAAUGCUAC”, the “apparent Kd” value was 77 nM under setting [3] and 20.6 nM under setting [4].

Take “GUUGAUGGAGGAUAUACUGCAGUGAUUGGCAAGAAUCCAGCACAUGAGGAUCACCCAUGUAGAAGGCCAUAACA”: the “apparent Kd” value was found to be 25.8 nM under setting [1] and 63.5 nM under setting [2].

As for “GGUGCGUAUGUGAGGAUAUGCUGGUCCUUGGCUCGGCAGAAGGCACAUGAGGAUCACCCAUGUGGUGUCGUACC”, the “apparent Kd” value under setting [1] was 278 nM and the “apparent Kd” value under setting [2] is 50.9 nM.

For the sequence “AUCGAGUAAGGAUAUACAUGAGGAUCACCCAUGUCCGUGAGGUAAGUUUGUGUCCGGCGUAGAAGGUACUGCAU”, the “apparent Kd” value is, setting by setting: under setting [1], 52.1 nM; under setting [2], 121 nM.

For “GGAUUUUACUAGUUUUCUAAACAUGAGGAUCACCCAUGUUUUUAGGAUAUCAGCGUGAAACACGCUGAGAAGGAAGAACAAUCC”, the “apparent Kd” value was determined as 15.7 nM under setting [1] and 18.2 nM under setting [2].

“AACAAUCUAUCUGAGGAUAUCAUGAAAUAAACAUGAGGAUCACCCAUGUGUAGGAAAACUGCAUAUGAGAAGGCAGAUAGAUUGA”: the “apparent Kd” value is 930 nM under setting [3] and 43.5 nM under setting [4].

Take “GUCAGCUCGUGAGGAUAUACAACACCGCUUCGGCAGUGUAUUAAGAUCACAUGAGGAUCACCCAUGUAGAAGGCACGAGCUGAU”: the “apparent Kd” value reads like this: under setting [1], 12.9 nM; under setting [2], 255 nM.

For “UCGAAACAGACAGGAUAUGCAGGGAGGUGCCGGUACAUGAGGAUCACCCAUGUAGAAGGGUCUCGAGUUGAACUUCAGUCAAAG”, the “apparent Kd” value came to 9.61 nM under setting [1] and 19.5 nM under setting [2].

As to “GGAUAGGACAGAGGAUAUACGUGCUAGAGAUACUAGCAAAAUUUACUCACAUGAGGAUCACCCAUGUAGAAGGCUGUCCUAUCG”, the “apparent Kd” value runs as follows: under setting [1], 5.09 nM; under setting [2], 22.2 nM.

With “UCCCGGGUGCAGAAGGGAUAGGCCUAUUUUCGUGGUAUCCAAACCUUACAUGAGGAUCACCCAUGUCAGGAUAUGCCCACGGGA”, the “apparent Kd” value runs as follows: under setting [1], 4.47 nM; under setting [2], 4.96 nM.

“GAUAGAGAGCAGGAUAUCAUAGAAAUGUAUGAAUGAGAAGGGCUCACAUGAGGAUCACCCAUGUGGUCCUAGAU”: the “apparent Kd” value runs as follows: under setting [1], 25.8 nM; under setting [2], 236 nM.

Consider “AGUAAGAUGCAGAAGGUGUUAGCUAGAGCUACGACAUGAGGAUCACCCAUGUACUAAAACCCGUACAAGGAUAUGCAUCUUACA”, for which the “apparent Kd” value is, setting by setting: under setting [3], 8.17 nM; under setting [4], 6.47 nM.

Regarding “CAAAUUUGGUAAGGAUAUCCCACAUUAUUCUGACCCGUGCAAGCUACAUGAGGAUCACCCAUGUGGGAGAAGGUGCGUUAAAGA”, the “apparent Kd” value turned out to be 63 nM under setting [1] and 79 nM under setting [2].

Regarding “GUUAAACAUGAGGAUCACCCAUGUCAAUGUAGUCGAGGAUAUGGGCAGCUGUGAGGCGUACUAGAAGGCGAAAAGG”, the “apparent Kd” value runs as follows: under setting [3], 270 nM; under setting [4], 57.5 nM.

In the case of “GUCAGCUCGUGAGGAUAUACAUGAUAGAUCGAUUAAUUAAUUAAUUUAACAUGAGGAUCACCCAUGUAGAAGGCACGAGCUGAU”, the “apparent Kd” value runs as follows: under setting [1], 57.2 nM; under setting [2], 46.6 nM.

In the case of “CGCUGUCACGCAGGAUAUGCAUUGGAUUCCAAUGCAGAAGGGCGAUUACAUGAGGAUCACCCAUGUGUCGACAGUGAAGAAGAG”, the “apparent Kd” value runs as follows: under setting [3], 599 nM; under setting [4], 44 nM.

Consider “GGAGACCUCACAGGAUAUGCUGGACUUUGUCCAGCAGAAGGGUGAACACAUGAGGAUCACCCAUGUGGUCUCCAAAUAUUUAAU”, for which the “apparent Kd” value under setting [3] came out at 816 nM and the “apparent Kd” value under setting [4] came to 74.2 nM.

With “UGGUGAAAUGUAGGAUAUGGAAAUAAAUUUUAACCAGAAGGACAUGAGGAUCACCCAUGUGAUAGAGAAUUAAUAAUAGCUCCU”, the “apparent Kd” value reads like this: under setting [1], 26.9 nM; under setting [2], 31.3 nM.

For “CCGAAUGUCACAGGAUAUGGUCCGGGCACGCGACCAGAAGGGUGAUCUUACAUGAGGAUCACCCAUGUAUAGGCGUUAGGCUAC”, the “apparent Kd” value by setting is: under setting [3], 32.9 nM; under setting [4], 442 nM.

With “CCCAAGUCAGGAUAUGGAACACAGAGACAUCUCUGUGCCCACCAGAAGGGACAUGAGGAUCACCCAUGUGAUGA”, the “apparent Kd” value is, setting by setting: under setting [1], 64.4 nM; under setting [2], 296 nM.

On to “GUACAACAUGAGGAUCACCCAUGUAUAUAUAUACGAGGAUAUGCAUGUACGAAAGUAUAUGCAGAAGGCGUUGUAC”, for which the “apparent Kd” value reads like this: under setting [3], 127 nM; under setting [4], 30.2 nM.

As to “AACCUAUUACAGAAGGCCAGCUACAUGAGGAUCACCCAUGUCGAGUCAUGGAGGAUAUGUAGUAAUUUACUCGCGGAUGAGUAA”, the “apparent Kd” value under setting [3] came to 23.8 nM and the “apparent Kd” value under setting [4] stood at 5.35 nM.

In the case of “AAAAAACAUGAGGAUCACCCAUGUGAGGAUAUGCGAAAAAAAAAAAAAAAAAAAAAAAGCAGAAGGCACAAAAA”, the “apparent Kd” value under setting [1] was 43.9 nM and the “apparent Kd” value under setting [2] was determined as 60.8 nM.

“UAAUAAUAAUAAUAAUGGACUGAUACAUGAGGAUCACCCAUGUAGGAUAUGCAGUGGAAUACACUGCAGAAGGACAUACAGUCC”: the “apparent Kd” value reads like this: under setting [1], 16.6 nM; under setting [2], 17.2 nM.

“GUUGUACGAGGAUAUACAUGAGGAUCACCCAUGUGUGUUGUGGGCGACGUACGUUUAUGUAGAAGGCGUGCGGC”: the “apparent Kd” value under setting [1] was 63.6 nM and the “apparent Kd” value under setting [2] was 115 nM.

With “AGUGGGCUAGGAUAUCGAUGAACUCACAUGAGGAUCACCCAUGUGUCUUUGGUGGGCGCACGAGAAGGAGUAAGAU”, the “apparent Kd” value reads like this: under setting [1], 40.4 nM; under setting [2], 43.3 nM.
